How the values were obtained:
Rattus norvegicus = assay: AUC (0 to infinity) as total radioactivity in male Sprague-Dawley rat plasma at 15 mg/kg, po administered as single dose by LC/MS/MS analysis; format: ADME, organism-based; set-up: time infinity, dose 15 mg/kg, dosed compound name [14C]Sunitinib, route oral; conditions: in vivo
How it was run: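 Single dose of [14C]sunitinib L-malate as free base, 50 µCi/kg. IV dose was 5 mg/kg by tail vein in 5 females. Oral dose was 15 mg/kg by gavage in 3 females and 3 males. Total radioactivity was by scintillation counting. […] Cmax was read from raw data, t½ by log-linear regression, AUC by linear trapezoidal rule.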

Homo sapiens = assay: Tmax as total radioactivity in human plasma at 50 mg, po administered as single dose measured up to 24 hrs by LC/MS/MS analysis; format: ADME, organism-based; set-up: dosed compound name [14C]Sunitinib; conditions: in vivo
Large intestine = assay: Drug concentration in male Lister Hooded pigmented rat large intestine assessed as radioactivity per gram of tissue at 20 mg/kg administered as single dose via gastric gavage measured after 72 hrs by autoradiographic analysis; format: ADME, organism-based; set-up: dose 20 mg/kg, dosed compound name [14C]Sunitinib; conditions: in vivo, po
Zone of skin [1] = assay: Drug concentration in male Lister Hooded pigmented rat abdomen skin assessed as radioactivity per gram of tissue at 20 mg/kg administered as single dose via gastric gavage measured after 72 hrs by autoradiographic analysis; format: ADME, organism-based; set-up: dose 20 mg/kg, dosed compound name [14C]Sunitinib; conditions: in vivo, po
[2] = Drug recovery in feces of male cynomolgus monkey at 6 mg/kg, po administered as single dose during 0 to 336 hrs by liquid scintillation counting; format: ADME, organism-based, Macaca fascicularis; set-up: dose 6 mg/kg, dosed compound name [14C]Sunitinib, route oral; conditions: in vivo
Heart = assay: Drug concentration in male Lister Hooded pigmented rat heart assessed as radioactivity per gram of tissue at 20 mg/kg administered as single dose via gastric gavage measured after 24 hrs by autoradiographic analysis; format: ADME, organism-based; set-up: dose 20 mg/kg, dosed compound name [14C]Sunitinib; conditions: in vivo, po
[3] = Drug concentration in male Lister Hooded pigmented rat lachrymal gland assessed as radioactivity per gram of tissue at 20 mg/kg administered as single dose via gastric gavage measured after 24 hrs by autoradiographic analysis; format: ADME, organism-based; set-up: dose 20 mg/kg, dosed compound name [14C]Sunitinib; conditions: in vivo, po
[4] = Drug concentration in male Lister Hooded pigmented rat salivary gland assessed as radioactivity per gram of tissue at 20 mg/kg administered as single dose via gastric gavage measured after 24 hrs by autoradiographic analysis; format: ADME, organism-based; set-up: dose 20 mg/kg, dosed compound name [14C]Sunitinib; conditions: in vivo, po
Adrenal [5] = assay: Drug concentration in male albino rat adrenal assessed as radioactivity per gram of tissue at 20 mg/kg administered as single dose via gastric gavage measured after 6 hrs by autoradiographic analysis; format: ADME, organism-based; set-up: dose 20 mg/kg, dosed compound name [14C]Sunitinib; conditions: in vivo, po
Zone of skin [6] = assay: Drug concentration in male Lister Hooded pigmented rat abdomen skin assessed as radioactivity per gram of tissue at 20 mg/kg administered as single dose via gastric gavage measured after 168 hrs by autoradiographic analysis; format: ADME, organism-based; set-up: dose 20 mg/kg, dosed compound name [14C]Sunitinib; conditions: in vivo, po
Spleen [7] = assay: Drug concentration in male Lister Hooded pigmented rat spleen assessed as radioactivity per gram of tissue at 20 mg/kg administered as single dose via gastric gavage measured after 168 hrs by autoradiographic analysis; format: ADME, organism-based; set-up: dose 20 mg/kg, dosed compound name [14C]Sunitinib; conditions: in vivo, po
Kidney [8] = assay: Drug concentration in male Lister Hooded pigmented rat kidney assessed as radioactivity per gram of tissue at 20 mg/kg administered as single dose via gastric gavage measured after 168 hrs by autoradiographic analysis; format: ADME, organism-based; set-up: dose 20 mg/kg, dosed compound name [14C]Sunitinib; conditions: in vivo, po
[9] = Drug concentration in female albino rat bladder assessed as radioactivity per gram of tissue at 20 mg/kg administered as single dose via gastric gavage measured after 6 hrs by autoradiographic analysis; format: ADME, organism-based, Urinary bladder; set-up: dose 20 mg/kg, dosed compound name [14C]Sunitinib; conditions: in vivo, po
How it was run: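 Sprague Dawley (albino) rats, ca 7-8 weeks old, received a single gastric-gavage dose of [14C]sunitinib L-malate at 20 mg/kg (15 mg freebase/kg, 100 µCi/kg). One animal per sex killed by CO2 at 3, 6, 24, 72 and 168 h, then frozen in CO2/hexane. 30 µm sagittal sections were cut and freeze-dried. Radioactivity per gram quantified by whole-body autoradiography using regression against standards. LOQ 0.04–0.06 µg freebase equiv/g.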

[10] = Drug concentration in female albino rat eye assessed as radioactivity per gram of tissue at 20 mg/kg administered as single dose via gastric gavage measured after 6 hrs by autoradiographic analysis; format: ADME, organism-based; set-up: dose 20 mg/kg, dosed compound name [14C]Sunitinib; conditions: in vivo, po
How it was run: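 Sprague Dawley albino rats, ca 7-8 weeks old, dosed once by gastric gavage with [14C]sunitinib L-malate (15 mg freebase/kg, 100 µCi/kg). One male and one female killed by CO2 at 3, 6, 24, 72 and 168 h. Carcasses frozen in solid CO2/hexane, embedded and cut into 30 µm sagittal sections, then freeze-dried. Radioactivity quantified by whole-body autoradiography against standards by regression, background subtracted.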

Adrenal [11] = assay: Drug concentration in male albino rat adrenal assessed as radioactivity per gram of tissue at 20 mg/kg administered as single dose via gastric gavage measured after 3 hrs by autoradiographic analysis; format: ADME, organism-based; set-up: dose 20 mg/kg, dosed compound name [14C]Sunitinib; conditions: in vivo, po
Blood [12] = assay: Drug concentration in male Lister Hooded pigmented rat blood assessed as radioactivity per gram of tissue at 20 mg/kg administered as single dose via gastric gavage measured after 168 hrs by autoradiographic analysis; format: ADME, organism-based; set-up: dose 20 mg/kg, dosed compound name [14C]Sunitinib; conditions: in vivo, po
[13] = Drug concentration in female albino rat thyroid gland assessed as radioactivity per gram of tissue at 20 mg/kg administered as single dose via gastric gavage measured after 72 hrs by autoradiographic analysis; format: ADME, organism-based; set-up: dose 20 mg/kg, dosed compound name [14C]Sunitinib; conditions: in vivo, po
Spleen [14] = assay: Drug concentration in male albino rat spleen assessed as radioactivity per gram of tissue at 20 mg/kg administered as single dose via gastric gavage measured after 24 hrs by autoradiographic analysis; format: ADME, organism-based; set-up: dose 20 mg/kg, dosed compound name [14C]Sunitinib; conditions: in vivo, po
[15] = Drug concentration in male albino rat uveal tract assessed as radioactivity per gram of tissue at 20 mg/kg administered as single dose via gastric gavage measured after 24 hrs by autoradiographic analysis; format: ADME, organism-based; set-up: dose 20 mg/kg, dosed compound name [14C]Sunitinib; conditions: in vivo, po
[16] = Drug concentration in male albino rat testis assessed as radioactivity per gram of tissue at 20 mg/kg administered as single dose via gastric gavage measured after 6 hrs by autoradiographic analysis; format: ADME, organism-based; set-up: dose 20 mg/kg, dosed compound name [14C]Sunitinib; conditions: in vivo, po
Blood [17] = assay: Drug concentration in male albino rat blood assessed as radioactivity per gram of tissue at 20 mg/kg administered as single dose via gastric gavage measured after 24 hrs by autoradiographic analysis; format: ADME, organism-based; set-up: dose 20 mg/kg, dosed compound name [14C]Sunitinib; conditions: in vivo, po
[18] = Drug concentration in male albino rat eye assessed as radioactivity per gram of tissue at 20 mg/kg administered as single dose via gastric gavage measured after 24 hrs by autoradiographic analysis; format: ADME, organism-based; set-up: dose 20 mg/kg, dosed compound name [14C]Sunitinib; conditions: in vivo, po
[19] = Drug concentration in female Lister Hooded pigmented rat lymph node assessed as radioactivity per gram of tissue at 20 mg/kg administered as single dose via gastric gavage measured after 24 hrs by autoradiographic analysis; format: ADME, organism-based; set-up: dose 20 mg/kg, dosed compound name [14C]Sunitinib; conditions: in vivo, po
How it was run: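 Sprague Dawley (albino) and Lister Hooded (pigmented) rats, ca 7-8 weeks old, 179-310 g, acclimated 7 days. Single gavage dose of [14C]sunitinib L-malate (15 mg freebase/kg, 100 µCi/kg). One male and one female killed by CO2 per time point: albino at 3, 6, 24, 72, 168 h; pigmented at 24, 72, 168, 336 h. Carcasses frozen in solid CO2/hexane, 30 µm sagittal sections freeze-dried. Tissue radioactivity read by quantitative whole-body autoradiography against regression of standards, mean background subtracted.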

Kidney [20] = assay: Drug concentration in female Lister Hooded pigmented rat kidney assessed as radioactivity per gram of tissue at 20 mg/kg administered as single dose via gastric gavage measured after 72 hrs by autoradiographic analysis; format: ADME, organism-based; set-up: dose 20 mg/kg, dosed compound name [14C]Sunitinib; conditions: in vivo, po
How it was run: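 Lister Hooded (pigmented) rats, ca 7-8 weeks old, acclimated 7 days, given [14C]sunitinib L-malate by gastric gavage at 20 mg/kg (15 mg freebase/kg, 100 µCi/kg). One male and one female killed by CO2 at 24, 72, 168 and 336 h. Carcasses frozen in solid CO2/hexane and embedded in frozen cellulose. 30 µm sagittal cryosections were freeze-dried. Tissue radioactivity measured by quantitative whole-body autoradiography against calibration standards, with background subtracted.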

Small intestine = assay: Drug concentration in female albino rat small intestine assessed as radioactivity per gram of tissue at 20 mg/kg administered as single dose via gastric gavage measured after 72 hrs by autoradiographic analysis; format: ADME, organism-based; set-up: dose 20 mg/kg, dosed compound name [14C]Sunitinib; conditions: in vivo, po

## CCN(CC)CCNC(=O)c1c(C)[nH]c(/[14CH]=C2\C(=O)Nc3ccc(F)cc32)c1C.O=C(O)C[C@H](O)C(=O)O
Rattus norvegicus
  AUC: 82039 ng.Eq.hr/ml
Homo sapiens
  Tmax: 8 h
Large intestine
  Radiolabel recovery: 0.08 ugequiv
Zone of skin [1]
  Radiolabel recovery: 0.64 ugequiv
[2]
  Radiolabel recovery: 87.3%
Heart
  Radiolabel recovery: 0.43 ugequiv
[3]
  Radiolabel recovery: 0.94 ugequiv
[4]
  Radiolabel recovery: 3.52 ugequiv
Adrenal [5]
  Radiolabel recovery: 13.57 ugequiv
Zone of skin [6]
  Radiolabel recovery: 0.58 ugequiv
Spleen [7]
  Radiolabel recovery: 0.06 ugequiv
Kidney [8]
  Radiolabel recovery: 0.06 ugequiv
[9]
  Radiolabel recovery: 6.2 ugequiv
[10]
  Radiolabel recovery: 1.18 ugequiv
Adrenal [11]
  Radiolabel recovery: 25.22 ugequiv
Blood [12]
  Radiolabel recovery: 0.06 ugequiv
[13]
  Radiolabel recovery: 0.26 ugequiv
Spleen [14]
  Radiolabel recovery: 1.23 ugequiv
[15]
  Radiolabel recovery: 0.13 ugequiv
[16]
  Radiolabel recovery: 0.9 ugequiv
Blood [17]
  Radiolabel recovery: 0.07 ugequiv
[18]
  Radiolabel recovery: 0.08 ugequiv
[19]
  Radiolabel recovery: 1.14 ugequiv
Kidney [20]
  Radiolabel recovery: 0.19 ugequiv
Small intestine
  Radiolabel recovery: 0.08 ugequiv

Reference: ChEMBL document CHEMBL3525900, “Pharmacokinetics, distribution, and metabolism of [14C]sunitinib in rats, monkeys, and humans” (Drug Metab Dispos, 2012)
